Measurements published in ChEMBL document CHEMBL1649446, “Comparative antipneumococcal activities of sulopenem and other drugs” (2009).
Converted amounts (≈) assume the structure as drawn.

Key:
Assay type in all cases: functional
Streptococcus pneumoniae [1] = assay: Antimicrobial activity against Streptococcus pneumoniae isolate 3681 by agar dilution method
In short: (§1)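 Agar dilution MIC on Mueller-Hinton agar with 5% sheep blood, inocula 10^4 CFU/spot; amoxicillin-clavulanate combined 1:2; S. pneumoniae ATCC 49619 quality control each run.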

Streptococcus pneumoniae [2] = assay: Antimicrobial activity against Streptococcus pneumoniae isolate 2874 by agar dilution method; in short: as §1
Streptococcus pneumoniae [3] = assay: Antimicrobial activity against Streptococcus pneumoniae isolate 3412 by agar dilution method; in short: as §1
Streptococcus pneumoniae [4] = assay: Antimicrobial activity against Streptococcus pneumoniae isolate 1146 by agar dilution method; in short: as §1
Streptococcus pneumoniae [5] = assay: Antimicrobial activity against Streptococcus pneumoniae isolate 1397 by agar dilution method; in short: as §1
Streptococcus pneumoniae [6] = assay: Antimicrobial activity against Streptococcus pneumoniae isolate 33 by agar dilution method; in short: as §1
Streptococcus pneumoniae [7] = assay: Antimicrobial activity against penicillin-intermediate Streptococcus pneumoniae by agar dilution method
Streptococcus pneumoniae [8] = assay: Antimicrobial activity against Streptococcus pneumoniae isolate 3791 by agar dilution method; in short: as §1
Streptococcus pneumoniae [9] = assay: Antimicrobial activity against Streptococcus pneumoniae isolate 1564 by agar dilution method
Streptococcus pneumoniae [10] = assay: Antimicrobial activity against Streptococcus pneumoniae isolate 3346 by agar dilution method
Streptococcus pneumoniae [11] = assay: Antimicrobial activity against Streptococcus pneumoniae 19A by agar dilution method; in short: as §1
Streptococcus pneumoniae [12] = assay: Antimicrobial activity against Streptococcus pneumoniae 11 by time-kill analysis
In short: (§2)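 Time-kill in cation-adjusted Mueller-Hinton broth with 5% lysed horse blood; inocula 5 × 105 to 5 × 10^6 CFU/ml; drugs at MIC, 2× and 4× MIC; 35°C shaking water bath; viable counts at 0, 3, 6, 12, 24 h. Bactericidal = ≥3 log10 CFU/ml (99.9%) drop from original inoculum; 90%/99%/99.9% killing scored per strain.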

Streptococcus pneumoniae [13] = assay: Antimicrobial activity against Streptococcus pneumoniae 6 by time-kill analysis; in short: as §2
Streptococcus pneumoniae [14] = assay: Antimicrobial activity against Streptococcus pneumoniae 12 by time-kill analysis; in short: as §2
Streptococcus pneumoniae [15] = assay: Antimicrobial activity against Streptococcus pneumoniae 5 by time-kill analysis
In short: as §2, with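 “12 and” for “12,”, “if” for “=”, “reduction” for “drop”, “90% and 99%” for “90%/99%/99.9%”, “also scored.” for “scored per strain.”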

Streptococcus pneumoniae [16] = assay: Antimicrobial activity against Streptococcus pneumoniae 2 by time-kill analysis; in short: as §2
Streptococcus pneumoniae [17] = assay: Antimicrobial activity against Streptococcus pneumoniae isolate 1384 by agar dilution method; in short: as §1
Streptococcus pneumoniae [18] = assay: Antimicrobial activity against Streptococcus pneumoniae isolate 3260 by agar dilution method
Streptococcus pneumoniae [19] = assay: Antimicrobial activity against penicillin-resistant Streptococcus pneumoniae by agar dilution method; in short: as §1
Streptococcus pneumoniae [20] = assay: Antimicrobial activity against Streptococcus pneumoniae 7 by time-kill analysis; in short: as §2
Streptococcus pneumoniae [21] = assay: Antimicrobial activity against Streptococcus pneumoniae isolate 2686 by agar dilution method; in short: as §1
Streptococcus pneumoniae [22] = assay: Antimicrobial activity against Streptococcus pneumoniae 3 by time-kill analysis; in short: as §2
Streptococcus pneumoniae [23] = assay: Antimicrobial activity against Streptococcus pneumoniae isolate 3374 by agar dilution method; in short: as §1
Streptococcus pneumoniae [24] = assay: Antimicrobial activity against Streptococcus pneumoniae isolate 3275 by agar dilution method; in short: as §1
Streptococcus pneumoniae [25] = assay: Antimicrobial activity against Streptococcus pneumoniae 1 by time-kill analysis
In short: as §2, with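 “12 and” for “12,”, “if” for “=”, “reduction” for “drop”, “90% and 99%” for “90%/99%/99.9%”, “also scored.” for “scored per strain.”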

Streptococcus pneumoniae [26] = assay: Antimicrobial activity against Streptococcus pneumoniae isolate 4747 by agar dilution method; in short: as §1
Streptococcus pneumoniae [27] = assay: Antimicrobial activity against Streptococcus pneumoniae isolate 1147 by agar dilution method; in short: as §1
Streptococcus pneumoniae [28] = assay: Antimicrobial activity against Streptococcus pneumoniae isolate 1424 by agar dilution method; in short: as §1
Streptococcus pneumoniae [29] = assay: Antimicrobial activity against Streptococcus pneumoniae isolate 3458 by agar dilution method
Streptococcus pneumoniae [30] = assay: Antimicrobial activity against Streptococcus pneumoniae isolate 3282 by agar dilution method
Streptococcus pneumoniae [31] = assay: Antimicrobial activity against Streptococcus pneumoniae isolate 2880 by agar dilution method; in short: as §1
Streptococcus pneumoniae [32] = assay: Antimicrobial activity against Streptococcus pneumoniae isolate 37 by agar dilution method; in short: as §1
Streptococcus pneumoniae [33] = assay: Antimicrobial activity against Streptococcus pneumoniae isolate 1055 by agar dilution method
Streptococcus pneumoniae [34] = assay: Antimicrobial activity against Streptococcus pneumoniae isolate 24 by agar dilution method
Streptococcus pneumoniae [35] = assay: Antimicrobial activity against penicillin-susceptible Streptococcus pneumoniae by agar dilution method
Streptococcus pneumoniae [36] = assay: Antimicrobial activity against Streptococcus pneumoniae 4 by time-kill analysis; in short: as §2
Streptococcus pneumoniae [37] = assay: Antimicrobial activity against Streptococcus pneumoniae 10 by time-kill analysis; in short: as §2
Streptococcus pneumoniae [38] = assay: Antimicrobial activity against Streptococcus pneumoniae isolate 2688 by agar dilution method; in short: as §1
Streptococcus pneumoniae [39] = assay: Antimicrobial activity against Streptococcus pneumoniae isolate 2617 by agar dilution method; in short: as §1
Streptococcus pneumoniae [40] = assay: Antimicrobial activity against Streptococcus pneumoniae isolate 3481 by agar dilution method; in short: as §1
Streptococcus pneumoniae [41] = assay: Antimicrobial activity against Streptococcus pneumoniae isolate 1394 by agar dilution method
Streptococcus pneumoniae [42] = assay: Antimicrobial activity against Streptococcus pneumoniae isolate 3263 by agar dilution method
Streptococcus pneumoniae [43] = assay: Antimicrobial activity against Streptococcus pneumoniae 8 by time-kill analysis; in short: as §2
Streptococcus pneumoniae [44] = assay: Antimicrobial activity against Streptococcus pneumoniae isolate 3455 by agar dilution method
Streptococcus pneumoniae [45] = assay: Antimicrobial activity against Streptococcus pneumoniae 9 by time-kill analysis
In short: as §2, with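 “12 and” for “12,”, “if” for “=”, “reduction” for “drop”, “90% and 99%” for “90%/99%/99.9%”, “also scored.” for “scored per strain.”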

Streptococcus pneumoniae [46] = assay: Antimicrobial activity against Streptococcus pneumoniae isolate 3587 by agar dilution method
Streptococcus pneumoniae [47] = assay: Antimicrobial activity against Streptococcus pneumoniae isolate 4755 by agar dilution method; in short: as §1

## C[C@@H](O)[C@H]1C(=O)N2C(C(=O)O)=C(S[C@@H]3CN[C@H](C(=O)N(C)C)C3)[C@H](C)[C@H]12 [MEROPENEM]
Streptococcus pneumoniae [1]
  MIC: 0.25 µg/mL (≈ 0.652 µM)
Streptococcus pneumoniae [2]
  MIC: 1 µg/mL (≈ 2.61 µM)
Streptococcus pneumoniae [3]
  MIC: 0.25 µg/mL (≈ 0.652 µM)
Streptococcus pneumoniae [4]
  MIC: 1 µg/mL (≈ 2.61 µM)
Streptococcus pneumoniae [5]
  MIC: 0.5 µg/mL (≈ 1.3 µM)
Streptococcus pneumoniae [6]
  MIC: 1 µg/mL (≈ 2.61 µM)
Streptococcus pneumoniae [7]
  MIC50: 0.06 µg/mL (≈ 0.156 µM)
  MIC90: 0.25 µg/mL (≈ 0.652 µM)
Streptococcus pneumoniae [8]
  MIC: 0.25 µg/mL (≈ 0.652 µM)
Streptococcus pneumoniae [9]
  MIC: 0.125 µg/mL (≈ 0.326 µM)
Streptococcus pneumoniae [10]
  MIC: 0.25 µg/mL (≈ 0.652 µM)
Streptococcus pneumoniae [11]
  MIC50: 1 µg/mL (≈ 2.61 µM)
  MIC90: 1 µg/mL (≈ 2.61 µM)
Streptococcus pneumoniae [12]
  MIC: 1 µg/mL (≈ 2.61 µM)
Streptococcus pneumoniae [13]
  MIC: 0.12 µg/mL (≈ 0.313 µM)
Streptococcus pneumoniae [14]
  MIC: 0.5 µg/mL (≈ 1.3 µM)
Streptococcus pneumoniae [15]
  MIC: 2 µg/mL (≈ 5.22 µM)
Streptococcus pneumoniae [16]
  MIC: 0.008 µg/mL (≈ 0.0209 µM)
Streptococcus pneumoniae [17]
  MIC: 0.25 µg/mL (≈ 0.652 µM)
Streptococcus pneumoniae [18]
  MIC: 0.25 µg/mL (≈ 0.652 µM)
Streptococcus pneumoniae [19]
  MIC50: 0.5 µg/mL (≈ 1.3 µM)
  MIC90: 0.5 µg/mL (≈ 1.3 µM)
Streptococcus pneumoniae [20]
  MIC: 1 µg/mL (≈ 2.61 µM)
Streptococcus pneumoniae [21]
  MIC: 0.5 µg/mL (≈ 1.3 µM)
Streptococcus pneumoniae [22]
  MIC: 0.25 µg/mL (≈ 0.652 µM)
Streptococcus pneumoniae [23]
  MIC: 0.25 µg/mL (≈ 0.652 µM)
Streptococcus pneumoniae [24]
  MIC: 0.125 µg/mL (≈ 0.326 µM)
Streptococcus pneumoniae [25]
  MIC: 0.016 µg/mL (≈ 0.0417 µM)
Streptococcus pneumoniae [26]
  MIC: 0.25 µg/mL (≈ 0.652 µM)
Streptococcus pneumoniae [27]
  MIC: 2 µg/mL (≈ 5.22 µM)
Streptococcus pneumoniae [28]
  MIC: 0.5 µg/mL (≈ 1.3 µM)
Streptococcus pneumoniae [29]
  MIC: 1 µg/mL (≈ 2.61 µM)
Streptococcus pneumoniae [30]
  MIC: 0.25 µg/mL (≈ 0.652 µM)
Streptococcus pneumoniae [31]
  MIC: 0.5 µg/mL (≈ 1.3 µM)
Streptococcus pneumoniae [32]
  MIC: 1 µg/mL (≈ 2.61 µM)
Streptococcus pneumoniae [33]
  MIC: 0.5 µg/mL (≈ 1.3 µM)
Streptococcus pneumoniae [34]
  MIC: 0.5 µg/mL (≈ 1.3 µM)
Streptococcus pneumoniae [35]
  MIC50: 0.016 µg/mL (≈ 0.0417 µM)
  MIC90: 0.016 µg/mL (≈ 0.0417 µM)
Streptococcus pneumoniae [36]
  MIC: 0.5 µg/mL (≈ 1.3 µM)
Streptococcus pneumoniae [37]
  MIC: 0.06 µg/mL (≈ 0.156 µM)
Streptococcus pneumoniae [38]
  MIC: 0.5 µg/mL (≈ 1.3 µM)
Streptococcus pneumoniae [39]
  MIC: 0.25 µg/mL (≈ 0.652 µM)
Streptococcus pneumoniae [40]
  MIC: 0.25 µg/mL (≈ 0.652 µM)
Streptococcus pneumoniae [41]
  MIC: 0.5 µg/mL (≈ 1.3 µM)
Streptococcus pneumoniae [42]
  MIC: 0.25 µg/mL (≈ 0.652 µM)
Streptococcus pneumoniae [43]
  MIC: 1 µg/mL (≈ 2.61 µM)
Streptococcus pneumoniae [44]
  MIC: 1 µg/mL (≈ 2.61 µM)
Streptococcus pneumoniae [45]
  MIC: 0.12 µg/mL (≈ 0.313 µM)
Streptococcus pneumoniae [46]
  MIC: 0.5 µg/mL (≈ 1.3 µM)
Streptococcus pneumoniae [47]
  MIC: 0.25 µg/mL (≈ 0.652 µM)
